This note sets out measurements from ChEMBL document CHEMBL2169849, “Identification of antischistosomal leads by evaluating bridged 1,2,4,5-tetraoxanes, alphaperoxides, and tricyclic monoperoxides” (J Med Chem, 2012).

For experiment [1], the system named is Schistosoma mansoni. Kind of experiment: Antischistosomal activity against Schistosoma mansoni NTS incubated for 72 hrs. It counts as functional, organism-based. In a few lines:
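NTS from mechanically transformed cercariae (Liberian strain), 100 per well in Medium 199 + 5% iFCS, penicillin/streptomycin, preincubated 12–24 h at 37°C, 5% CO2. Exposed to 0.37–90 μg/ml (threefold steps) for 72 h. Scored microscopically on a viability scale (death, motility, morphology). DMSO control; duplicates, at least three experiments; IC50 from viability scores.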

In experiment [2] the test system is Schistosoma mansoni. Kind of experiment: Antischistosomal activity against adult Schistosoma mansoni schistosomes incubated for 72 hrs. Type of experiment: functional, organism-based.
Experiment [3] in a line: Selectivity index, ratio of IC50 for rat L6 cells to IC50 for adult Schistosoma mansoni schistosomes. In a few lines:
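Ratio of L6 IC50 to adult S. mansoni IC50, both from the assays above.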

Another experiment deals with L6. Kind of experiment: Cytotoxicity against rat L6 cells incubated for […] hrs by Alamar blue assay. Type of experiment: cell-based. For orientation: The colour change of resazurin is a common sign of viable cells or microbes.
For experiment [4], the system named is Schistosoma mansoni. Kind of experiment: Antischistosomal activity against adult Schistosoma mansoni schistosomes incubated for 72 hrs in presence of 120 uM Fe(3)-hemin. It counts as functional, organism-based. In a few lines:
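Adult worm motility assay in RPMI 1640 + 5% iFCS at 1.1–30 μg/ml. Fe(III)-hemin held at 120 μM final throughout exposure; hemin stock 1.5 mM in dilute NaOH/PBS pH 7.4. Motility scored, IC50 determined at 72 h. At least three experiments.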

Experiment [5] relates to Schistosoma mansoni. Kind of experiment: Antischistosomal activity against adult Schistosoma mansoni infected NMRI mouse adult infection model assessed as reduction in female worm burden at 400 mg/kg administered as single dose starting from 49 days post infection. Type of experiment: functional. Details: scale not given: the % may be the effect or the level left. In a few lines:
(§1)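 Mice infected subcutaneously with ~100 S. mansoni cercariae (Liberian strain). At day 49 post infection, groups of 4 NMRI mice received a single oral 400 mg/kg dose; 8–10 untreated controls. Total and female worm burden reductions calculated against untreated controls.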

The test system of experiment [6] is Schistosoma mansoni. As to the kind of experiment: Antischistosomal activity against adult Schistosoma mansoni infected NMRI mouse adult infection model assessed as reduction in total worm burden at 400 mg/kg administered as single dose starting from 49 days post infection. It counts as functional. Also noted: scale not given: the % may be the effect or the level left. In a few lines:
as §1

As a reminder, the IC50 is the concentration at which inhibition is half-maximal. Consider `Cc1ccc([C@]23OO[C@@]4(C)OC(C)(CCC42)O3)cc1`, for which the midpoint of inhibition in the experiment with Schistosoma mansoni [1], the IC50, lay at 45.3 µM.
In the case of `CCCCC12CCC3(C)O[C@]1(C)OO[C@]2(C)O3`, in the experiment on Schistosoma mansoni [1], the IC50 is 22.3 µM.
Turning to `C[C@]12OO[C@](C)(OO1)C2CCC(=O)NC1CCCCC1` (stereo partly drawn), the results for the IC50 in the experiment on Schistosoma mansoni [2] and in the experiment with Schistosoma mansoni [1] were 66.6 µM and 8.9 µM, respectively.
`C[C@]12OO[C@](C)(OO1)C2CCC(=O)NCCc1ccccc1` (stereo partly drawn): the figures for the IC50 with Schistosoma mansoni [2] and with Schistosoma mansoni [1] were 65.6 µM and 6.1 µM, respectively.
On to `CCOC(=O)C(Cc1ccccc1)(OOC(C)(C)C)C(=O)OCC`, for which the IC50 with Schistosoma mansoni [2] turned out to be 59.1 µM; in the experiment with Schistosoma mansoni [1], 14.6 µM.
`C[C@]12OO[C@](C)(OO1)C2CCC(=O)N1CCCC1` (stereo partly drawn): the half-maximal inhibitory concentration (IC50) in the experiment on Schistosoma mansoni [2] was greater than 117 µM; with Schistosoma mansoni [1], 13.9 µM.
Regarding `CC(=O)C(C)(OOC(C)(C)C)C(C)=O`, the IC50 with Schistosoma mansoni [1] is greater than 795 µM.
As for `CC(C)(C)OOC(C#N)(C#N)C1CCCC1`, the figures for the IC50 in the experiment with Schistosoma mansoni [2] and in the experiment with Schistosoma mansoni [1] were 123 µM and 10.7 µM, respectively.
The compound `CCOC(=O)CCC(OOC(C)(C)C)(C(C)=O)C(C)=O` showed an IC50 in the experiment on Schistosoma mansoni [1] greater than 104 µM.
Consider `CCCCC(OOC(C)(C)C)(C(C)=O)C(=O)OCC` (stereo not drawn), for which half-maximal inhibition in the experiment with Schistosoma mansoni [1] (IC50) required 26.5 µM.
`CC(c1ccccc1)C1[C@]2(C)OO[C@@]1(C)OO2` (stereo partly drawn): the “Ratio IC50” value in experiment [3] was 0.1. The IC50 in the experiment on L6 was determined as 2.2 µM; with Schistosoma mansoni [2], 18.8 µM; in the experiment with Schistosoma mansoni [4], 12.9 µM; in the experiment on Schistosoma mansoni [1] it was 1.1 µM. The Activity in the experiment on Schistosoma mansoni [5] worked out at 4.6%; in the experiment on Schistosoma mansoni [6] it was 5%.
Turning to `CC(C)NC(=O)CCC1[C@]2(C)OO[C@@]1(C)OO2` (stereo partly drawn), the IC50 in the experiment with Schistosoma mansoni [1] stood at 25.6 µM.
Turning to `CC12CCC3(Cc4ccccc4)[C@@](C)(OO[C@]3(C)O1)O2`, the IC50 in the experiment on Schistosoma mansoni [2] was greater than 109 µM; in the experiment with Schistosoma mansoni [1], 13.4 µM.
Take `CC(C)(C)OOC(C#N)(C#N)Cc1ccc(Cl)cc1`: the IC50 in the experiment with Schistosoma mansoni [2] came out at 19.3 µM; with Schistosoma mansoni [4], 17.9 µM; in the experiment on Schistosoma mansoni [1], 3.9 µM.
For `CCOC(=O)C(Cc1ccccc1)(OOC(C)(C)C)C(C)=O` (stereo not drawn), the IC50 in the experiment on Schistosoma mansoni [1] was 15.1 µM.
On the same count and under the same terms, the figure for `C=CCC12CCC3(C)O[C@]1(C)OO[C@]2(C)O3` is 15.6 µM.
Regarding `C[C@]12OO[C@](C)(OO1)C2CCC(=O)N1CCOCC1` (stereo partly drawn), the IC50 was determined as 36.9 µM in the experiment with Schistosoma mansoni [2] and 10.7 µM with Schistosoma mansoni [1].
Compound `CCOC(=O)C(C#N)(Cc1ccccc1)OOC(C)(C)C` (stereo not drawn) had an IC50 with Schistosoma mansoni [1] of 67.7 µM.
Regarding `CCOC(=O)C(C#N)(Cc1ccc(Cl)cc1)OOC(C)(C)C` (stereo not drawn), the IC50 in the experiment on Schistosoma mansoni [2] was greater than 127 µM; in the experiment on Schistosoma mansoni [1], 9 µM.
`CC12CCC3(CCC#N)[C@@](C)(OO[C@]3(C)O1)O2` displayed an IC50 with Schistosoma mansoni [1] greater than 376 µM.
Turning to `C[C@]12OO[C@](C)(OO1)C2CCC(=O)NC12CC3CC(CC(C3)C1)C2` (stereo partly drawn), the IC50 was 33.3 µM in the experiment on Schistosoma mansoni [2], 39.3 µM in the experiment on Schistosoma mansoni [4] and 0.8 µM with Schistosoma mansoni [1].
For the compound `CC12CCC3(Cc4ccc([N+](=O)[O-])cc4)[C@@](C)(OO[C@]3(C)O1)O2`, in experiment [3], the “Ratio IC50” value was greater than 7.6. The figures for the IC50 in the experiment on L6, in the experiment with Schistosoma mansoni [2] and with Schistosoma mansoni [1] were greater than 93 µM, 12.2 µM and 9 µM, respectively. Further, the figures for the Activity in the experiment on Schistosoma mansoni [5] and in the experiment with Schistosoma mansoni [6] were 9.6% and 4.7%, respectively.
In the case of `CCOC(=O)CCC12CCC3(C)O[C@]1(C)OO[C@]2(C)O3`, the IC50 with Schistosoma mansoni [2] was greater than 105 µM; in the experiment on Schistosoma mansoni [4], 92.2 µM; in the experiment on Schistosoma mansoni [1], 3.5 µM.
As for `COc1ccc(CC(C#N)(C#N)OOC(C)(C)C)cc1`, the IC50 in the experiment on Schistosoma mansoni [2] amounted to 40.6 µM; with Schistosoma mansoni [1], 8 µM.
Regarding `Cc1ccc(C(C)C2[C@]3(C)OO[C@@]2(C)OO3)cc1` (stereo partly drawn), the IC50 in the experiment with Schistosoma mansoni [2] came to 30.9 µM; in the experiment on Schistosoma mansoni [4], 41.2 µM; with Schistosoma mansoni [1] it was 0.6 µM.
`CC12CCC3(CCC(=O)NC45CC6CC(CC(C6)C4)C5)[C@@](C)(OO[C@]3(C)O1)O2` came in with an IC50 in the experiment with Schistosoma mansoni [1] of 213 µM.
`CC12CCC3(CC4CO4)[C@@](C)(OO[C@]3(C)O1)O2` (stereo partly drawn): half-maximal inhibition in the experiment on Schistosoma mansoni [1] (IC50) was put at 22.5 µM.
In the experiment on Schistosoma mansoni [1], `C=CCC(C#N)(OOC(C)(C)C)C(=O)OCC` (stereo not drawn) came in with an IC50 of 43.2 µM.
The compound `CC12CCC3(C)[C@@](C)(OO[C@]3(C)O1)O2` displayed an IC50 with Schistosoma mansoni [1] of 180 µM.
`CC(C)(C)OOC(C#N)(C#N)Cc1ccccc1`: the “Ratio IC50” value in experiment [3] is 6.4. Further, the 50% inhibitory concentration (IC50) in the experiment on L6 came out at 99 µM; in the experiment on Schistosoma mansoni [2] it was 14.7 µM; in the experiment with Schistosoma mansoni [1] it was 5 µM. Moreover, the Activity in the experiment with Schistosoma mansoni [5] and in the experiment on Schistosoma mansoni [6] was 0% in each case.
For the compound `CC12CCC3[C@@](C)(OO[C@]3(C)O1)O2`, the IC50 with Schistosoma mansoni [2] is 19.2 µM; in the experiment on Schistosoma mansoni [1], 9 µM.
With `C[C@]12OO[C@](C)(OO1)C2CCC(=O)NCc1ccccc1` (stereo partly drawn), the results for the IC50 with Schistosoma mansoni [2] and in the experiment on Schistosoma mansoni [1] were greater than 102 µM and 10.9 µM, respectively.
`C[C@]12OO[C@](C)(OO1)C2CCC(=O)N1CCCCCC1` (stereo partly drawn): the values for the IC50 in the experiment on Schistosoma mansoni [2] and in the experiment on Schistosoma mansoni [1] were 50.1 µM and 5.5 µM, respectively.
As to `CCOC(=O)CNC(=O)CCC1[C@]2(C)OO[C@@]1(C)OO2` (stereo partly drawn), the figures for the IC50 in the experiment with Schistosoma mansoni [2] and with Schistosoma mansoni [1] were greater than 104 µM and 11.7 µM, respectively.
For the compound `C#CCC12CCC3(C)O[C@]1(C)OO[C@]2(C)O3`, the IC50 was determined as 82.4 µM in the experiment with Schistosoma mansoni [2] and 8.1 µM with Schistosoma mansoni [1].
As for `CC(c1ccc2ccccc2c1)C1[C@]2(C)OO[C@@]1(C)OO2` (stereo partly drawn), the IC50 came to 35.5 µM in the experiment on Schistosoma mansoni [2] and 7.1 µM in the experiment with Schistosoma mansoni [1].
With `CC12CCC3[C@@](C)(OO[C@]3(c3ccc(Cl)cc3)O1)O2`, the IC50 with Schistosoma mansoni [1] came out at 16 µM.
`CCOC(=O)CC(C)C(C#N)(C#N)OOC(C)(C)C` (stereo not drawn) gave an IC50 in the experiment on Schistosoma mansoni [1] of 157 µM.
In the case of `CC12CCC3[C@@](C)(OO[C@]3(c3ccccc3)O1)O2`, the “Ratio IC50” value in experiment [3] is 1.3. Moreover, the IC50 with L6 was determined as 10.3 µM; in the experiment with Schistosoma mansoni [2], 7.7 µM; in the experiment on Schistosoma mansoni [1] it was 9.3 µM. The Activity in the experiment with Schistosoma mansoni [5] was 15.2%; in the experiment on Schistosoma mansoni [6] it was 6.5%.
`CC(C)C(C#N)(C#N)OOC(C)(C)C` registered an IC50 in the experiment with Schistosoma mansoni [1] of 293 µM.
For `O=C(C1CCCCC1)N1CC(=O)N2CCc3ccccc3C2C1` (stereo not drawn) [PRAZIQUANTEL], the IC50 in the experiment with L6 was greater than 96 µM; in the experiment on Schistosoma mansoni [1] it was 2.2 µM.
Turning to `Cc1ccc(CC2[C@]3(C)OO[C@@]2(C)OO3)cc1` (stereo partly drawn), the IC50 was 40 µM with Schistosoma mansoni [2], greater than 127 µM in the experiment with Schistosoma mansoni [4] and 1.2 µM in the experiment on Schistosoma mansoni [1].
In the experiment with Schistosoma mansoni [1], `CCOC(=O)C(CCC#N)(OOC(C)(C)C)C(C)=O` (stereo not drawn) registered an IC50 greater than 111 µM.
On to `CC(c1ccc(Cl)cc1)C1[C@]2(C)OO[C@@]1(C)OO2` (stereo partly drawn), for which the figures for the IC50 in the experiment with Schistosoma mansoni [2], in the experiment with Schistosoma mansoni [4] and with Schistosoma mansoni [1] were 35.5 µM, 25.3 µM and 0.4 µM, respectively.
Turning to `C[C@]12OO[C@](C)(OO1)C2CCC(=O)N1CCCCC1` (stereo partly drawn), the figures for the IC50 in the experiment on Schistosoma mansoni [2] and in the experiment with Schistosoma mansoni [1] were greater than 111 µM and 6.6 µM, respectively.
In the experiment on Schistosoma mansoni [1], `CC12CCC3(CCC(=O)N4CCOCC4)[C@@](C)(OO[C@]3(C)O1)O2` yielded an IC50 greater than 287 µM.
On to `C1COC(OOC23CC4CC(CC(C4)C2)C3)C1` (stereo not drawn), for which, in the experiment on Schistosoma mansoni [1], the IC50 was greater than 126 µM.
In the experiment on Schistosoma mansoni [1], `CC12CCC3(CCC(=O)O)[C@@](C)(OO[C@]3(C)O1)O2` had an IC50 greater than 348 µM.
With `CC12CCC3[C@@](C)(OO[C@]3(c3ccc(Br)cc3)O1)O2`, the “Ratio IC50” value in experiment [3] is 0.9. For the same compound, the IC50 in the experiment on L6 was determined as 8.2 µM; in the experiment on Schistosoma mansoni [2], 8.7 µM; with Schistosoma mansoni [1], 1.7 µM. In addition, the values for the Activity in the experiment with Schistosoma mansoni [5] and in the experiment with Schistosoma mansoni [6] were 36.4% and 31.3%, respectively.
In the case of `CCOC(=O)C(C#N)(CC(C)=O)OOC(C)(C)C` (stereo not drawn), in the experiment with Schistosoma mansoni [1], the IC50 is 37.8 µM.
`CC(c1ccc(Br)cc1)C1[C@]2(C)OO[C@@]1(C)OO2` (stereo partly drawn): the IC50 in the experiment with Schistosoma mansoni [2] is 33.6 µM; in the experiment on Schistosoma mansoni [4], 47.7 µM; in the experiment with Schistosoma mansoni [1], 1 µM.
